The source of these data is PubChem BioAssay.

Assay [1] in a line: nonspecific flux increase, KCNQ1-free cells – parental CHO cells, counter-screen for KCNQ1 potentiator project (AID 493006;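 active = duplicate-averaged activation above buffer control mean plus 5 SD of those controls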). Conditions: parental CHO-K1 cells, FluxOR thallium flux, at 10 µM; stronger effect = higher value. In outline: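 Test system: parental CHO-K1 cells, FluxOR dye-loaded / Probe or stimulus: potassium plus thallium depolarizing stimulus, 5x stock 12.5 mM K2SO4, Tl2SO4 / Timing: overnight 37 °C plating, 90 min dye, 20 min dark compound / Measured by: kinetic thallium-flux fluorescence / Read-out: max-minus-min fluorescence over baseline, percent of buffer-to-R-L3 span / Benchmarks: buffer and R-L3 controls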

Assay [2] addresses Potassium voltage-gated channel subfamily KQT member 1 (Homo sapiens) (UniProt P51787). In words: enhancement of KCNQ1 channel thallium flux – FluxOR thallium flux, CHO cells, duplicates, confirmation (AID 493007;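 active = potentiation averaged over duplicate wells exceeding buffer-only control mean by more than 3 SD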;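 for outcome: cells depolarized by a potassium plus thallium sulfate stimulus after compound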;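 for potentiation: 0% = buffer-only wells and 100% = R-L3 activator control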). Conditions: KCNQ1 cell line, FluxOR thallium flux fluorescence, at 10 µM; stronger effect = higher value, % of reference activator effect, buffer zero. In short, it runs like this:
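Assay system: CHO cells carrying KCNQ1 | Controls: Buffer and R-L3 controls | Schedule: FluxOR dye loading 90 min, compound exposure 20 min, room temperature | Read-out: Baseline-normalized fluorescence change, percent of buffer-to-R-L3 range | Replicates: Each compound tested in duplicate | Technique: Kinetic thallium influx fluorescence with FluxOR dye, 10 s baseline, 110 s post-stimulus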

Assay [3] deals with Potassium voltage-gated channel subfamily KQT member 2 (Rattus norvegicus) (UniProt O88943). In words: KCNQ2 thallium flux enhancement – KCNQ2-CHO-K1 cells, selectivity assay for KCNQ1 potentiator project (AID 493009;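 active = mean duplicate potentiation above the buffer control mean plus 5 SD of buffer wells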;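 note: assay conditions were tuned for KCNQ1 rather than KCNQ2 modulators; signal is max minus min fluorescence divided by baseline after thallium stimulus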). Conditions: FluxOR thallium flux fluorescence, at 10 µM; stronger effect = higher value, scaled: buffer 0, activator control 100.
In assay [4] the target is Potassium voltage-gated channel subfamily KQT member 1 (Homo sapiens) (UniProt P51787). As to the kind of experiment: KCNQ1 activators by electrophysiology – IonWorks patch clamp, KCNQ1-CHO cells, orthogonal assay for KCNQ1 potentiator project, confirmation (AID 493184).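 For current potentiation: percent change of the same well's current before compound addition so 0% = no change.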 Conditions: automated patch clamp current, at 10 µM; stronger effect = higher value. In short, it runs like this:
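Material: KCNQ1-expressing CHO cells; doses: 10 µM final, single point; probe or stimulus: voltage step from -90 mV holding to +40 mV, 2,000 ms; signal: automated voltage clamp, amphotericin B perforated patch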

The source made the active and inactive calls.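 Rule for the calls, unless noted: active = current rise at least 3 SD above the untreated control mean in each of two repeat wells; inactive = the rest.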

Chain of Potassium voltage-gated channel subfamily KQT member 2 (Rattus norvegicus) (O88943 whole entry, looked up): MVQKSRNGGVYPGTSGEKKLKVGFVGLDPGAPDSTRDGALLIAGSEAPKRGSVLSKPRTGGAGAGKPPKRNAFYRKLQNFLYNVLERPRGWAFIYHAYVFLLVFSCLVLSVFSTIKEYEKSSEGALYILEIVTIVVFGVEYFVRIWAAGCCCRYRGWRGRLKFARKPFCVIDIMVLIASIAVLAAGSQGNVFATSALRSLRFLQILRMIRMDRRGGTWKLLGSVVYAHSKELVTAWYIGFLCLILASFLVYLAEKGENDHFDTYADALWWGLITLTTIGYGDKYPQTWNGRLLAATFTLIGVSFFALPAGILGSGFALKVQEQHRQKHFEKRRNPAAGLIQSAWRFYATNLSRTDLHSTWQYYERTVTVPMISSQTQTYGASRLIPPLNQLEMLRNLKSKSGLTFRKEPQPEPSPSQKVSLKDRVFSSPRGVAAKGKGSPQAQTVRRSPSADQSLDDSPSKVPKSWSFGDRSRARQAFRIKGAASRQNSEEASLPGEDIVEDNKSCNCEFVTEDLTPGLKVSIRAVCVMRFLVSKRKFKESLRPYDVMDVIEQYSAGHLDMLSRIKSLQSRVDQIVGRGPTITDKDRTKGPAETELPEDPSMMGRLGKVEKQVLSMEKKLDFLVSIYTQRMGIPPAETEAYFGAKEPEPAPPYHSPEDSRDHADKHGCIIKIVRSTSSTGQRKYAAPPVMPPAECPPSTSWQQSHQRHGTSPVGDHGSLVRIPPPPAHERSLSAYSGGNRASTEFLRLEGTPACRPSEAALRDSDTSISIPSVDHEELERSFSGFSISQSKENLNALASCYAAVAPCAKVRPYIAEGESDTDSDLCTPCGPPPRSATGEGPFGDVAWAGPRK
Chain of Potassium voltage-gated channel subfamily KQT member 1 (Homo sapiens) (P51787 whole entry, looked up): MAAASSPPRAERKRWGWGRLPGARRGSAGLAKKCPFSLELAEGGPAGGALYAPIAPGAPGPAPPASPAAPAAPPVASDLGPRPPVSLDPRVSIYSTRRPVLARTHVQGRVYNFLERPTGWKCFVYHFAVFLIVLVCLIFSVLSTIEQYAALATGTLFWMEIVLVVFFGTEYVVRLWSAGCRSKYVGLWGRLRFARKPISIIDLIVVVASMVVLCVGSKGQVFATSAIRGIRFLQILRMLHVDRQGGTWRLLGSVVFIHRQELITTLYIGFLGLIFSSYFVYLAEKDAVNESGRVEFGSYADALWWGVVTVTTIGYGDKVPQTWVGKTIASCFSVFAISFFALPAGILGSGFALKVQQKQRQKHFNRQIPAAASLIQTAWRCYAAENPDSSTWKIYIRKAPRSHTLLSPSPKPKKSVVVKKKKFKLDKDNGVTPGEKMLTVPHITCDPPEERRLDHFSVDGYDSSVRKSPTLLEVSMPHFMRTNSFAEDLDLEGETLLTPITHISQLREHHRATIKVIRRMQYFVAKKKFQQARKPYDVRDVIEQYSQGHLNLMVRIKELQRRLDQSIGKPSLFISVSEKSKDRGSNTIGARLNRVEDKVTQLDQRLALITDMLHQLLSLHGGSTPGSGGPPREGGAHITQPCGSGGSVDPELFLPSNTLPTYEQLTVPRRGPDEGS

For `Cc1nc(SCC(=O)NCC2CCCO2)c2c3c(sc2n1)CCCC3` (stereo not given), the activation in assay [1] is 158% (active). In addition, the potentiation in assay [2] was 55% (active); in assay [3], 197% (active). For the same compound, the result in assay [4] was inactive.
In the case of `CCOC(=O)c1sc2nc(C)[nH]c(=S)c2c1C`, the activation in assay [1] was 198% (active). In addition, the values for the potentiation in assay [2] and in assay [3] were 52% (active) and 214% (active), respectively. Moreover, the outcome in assay [4] was inactive.
`CCCN(CCC)CCNC(=O)Cn1cnc2sc(C)c(S(=O)(=O)N3CCOCC3)c2c1=O`: the result in assay [1], in assay [2], in assay [3] and in assay [4] was inactive.
On to `C/C(=N\NC(=O)C(=O)Nc1cccc(C(F)(F)F)c1)c1ccc(Cl)s1`, for which the result in assay [1], in assay [2], in assay [3] and in assay [4] was inactive.
As to `CN(C)c1ccc(C(=O)Nc2nnc(C3=COCCO3)o2)cc1`, the outcome in assay [1], in assay [2], in assay [3] and in assay [4] was inactive.
As to `Cc1nc(-c2nc(-c3c(C(=O)NNC(=O)c4ccc(Cl)cc4)noc3C)cs2)cs1`, the activation in assay [1] was 140% (active). Moreover, the results for the potentiation in assay [2] and in assay [3] were 54.5% (active) and 184% (active), respectively. Moreover, the result in assay [4] was inactive.
On the same counts, the results for `Cc1ccccc1NC1=NC(=S)N(c2ccccc2)C12CCCCC2` are 176% (active), 26% (active), 156% (active) and “inactive”.
Turning to `CCSc1nnc(NC(=O)[C@H](C)NC(=O)c2ccccc2Cl)s1`, the result in assay [1], in assay [2], in assay [3] and in assay [4] was inactive.
With `Cc1ccc(-n2cccc2/C=C2\C(=N)N3N=C(C(C)C)SC3=NC2=O)cc1`, the outcome in assay [1] and in assay [3] was inactive. Also, in assay [2], the potentiation is 23.5% (active). Moreover, the current potentiation in assay [4] is 36% (active).
For the compound `CC1=CC(=O)C=C(C)C1=NOS(=O)(=O)c1ccccc1`, the result in assay [1], in assay [2], in assay [3] and in assay [4] was inactive.
Turning to `O=C(NC(=S)N1CCc2ccccc21)c1ccco1`, in assay [1], the activation was 198% (active). For the same compound, the potentiation in assay [2] was 49.5% (active); in assay [3], 226% (active). Also, the outcome in assay [4] was inactive.
`Cc1cc(C(=O)N2CCCC(N3CCN(c4cccc(Cl)c4)CC3)C2)n(C)n1` (stereo not given): the outcome in assay [1], in assay [2], in assay [3] and in assay [4] was inactive.
For `COc1ccc(OC)c(NC(=O)C(=O)NNC(=O)COc2ccc(Br)cc2C)c1`, the activation in assay [1] is 520% (active). For the same compound, the potentiation in assay [2] was 346% (active); in assay [3], 614% (active). In addition, in assay [4], the outcome was inactive.
For `CCOCCc1c(O)nc(SC)[nH]c1=O`, the outcome in assay [1], in assay [2], in assay [3] and in assay [4] was inactive.
For `CCOC(=O)Cc1csc(NC(=S)NC(=O)c2ccccc2Br)n1`, the activation in assay [1] was 233% (active). The potentiation is 51% (active) in assay [2] and 239% (active) in assay [3]. Besides, the result in assay [4] was inactive.
For the compound `CC1SCC(=NOCc2c(Cl)cccc2Cl)CS1` (stereo not given), the outcome in assay [1], in assay [2], in assay [3] and in assay [4] was inactive.
On to `O=C(NC(=S)Nc1ccccc1N1CCCC1)c1ccco1`, for which the activation in assay [1] is 174% (active). Besides, the potentiation in assay [2] is 21.5% (active); in assay [3], 174% (active). In addition, in assay [4], the outcome was inactive.
For the compound `COC(=O)c1c(NC(=S)Nc2ccccc2Cl)sc(C)c1C`, the outcome in assay [1], in assay [2], in assay [3] and in assay [4] was inactive.
Turning to `O=C(Nn1c(Cc2cccs2)nc2ccccc2c1=O)c1cccs1`, the outcome in assay [1], in assay [2], in assay [3] and in assay [4] was inactive.
On to `CCOC(=O)NC(=S)Nc1ccc(C(C)(C)C)cc1Br`, for which the activation in assay [1] is 213% (active). The potentiation is 123% (active) in assay [2] and 249% (active) in assay [3]. The outcome in assay [4] was inactive.
The matching figures for `O=C(NC(=S)Nc1ccccc1N1CCCCC1)c1cccs1`: 212% (active), 133% (active), 234% (active) and “inactive”.
For `COc1ccc(OCC(=O)N2CCCC2=O)c([N+](=O)[O-])c1`, the outcome in assay [1], in assay [2], in assay [3] and in assay [4] was inactive.
Take `COC(=O)c1ccc(N2CCN(S(=O)(=O)c3ccc(Br)cc3)CC2)c([N+](=O)[O-])c1`: the result in assay [1], in assay [2], in assay [3] and in assay [4] was inactive.
Turning to `S=c1nc(-c2ccc(Br)cc2)[nH]c2ccccc12`, the activation in assay [1] was 572% (active). The potentiation in assay [2] was 188% (active); in assay [3] it was 538% (active). In assay [4], the result was inactive.
`O=C(CSc1nc2ccccc2[nH]1)N/N=C/c1ccncc1`: the result in assay [1], in assay [2], in assay [3] and in assay [4] was inactive.
Regarding `S=c1[nH]cc(Cc2ccccc2)s1`, the activation in assay [1] was 205% (active). Also, the potentiation was 28.5% (active) in assay [2] and 216% (active) in assay [3]. Besides, in assay [4], the outcome was inactive.
As for `CCCn1c(NC(=O)CN2C(=O)NC3(CCCC3)C2=O)nc2ccccc21`, the result in assay [1], in assay [2], in assay [3] and in assay [4] was inactive.
`CCOC(=O)c1ccc(N2C(=O)c3n[nH]c(C)c3C2c2ccccn2)cc1` (stereo not given): the result in assay [1], in assay [2], in assay [3] and in assay [4] was inactive.
As to `COc1ccccc1NC(=O)C(=O)NNC(=O)c1ccco1`, in assay [1], the activation is 240% (active). The potentiation is 62.5% (active) in assay [2] and 210% (active) in assay [3]. Besides, in assay [4], the result was inactive.
In the case of `C#CC1(NC(=O)NCCCC)CCCCC1`, the outcome in assay [1], in assay [2], in assay [3] and in assay [4] was inactive.
